Measurements published in the M2OR odorant receptor database.
Substitutions are numbered along the chain they refer to.

How the values were obtained:
Details in all cases: stereoisomer not certain
[1] = biological target: T1, OR6B3 (Homo sapiens) (UniProt Q8NGW1)
T1 sequence (whole entry): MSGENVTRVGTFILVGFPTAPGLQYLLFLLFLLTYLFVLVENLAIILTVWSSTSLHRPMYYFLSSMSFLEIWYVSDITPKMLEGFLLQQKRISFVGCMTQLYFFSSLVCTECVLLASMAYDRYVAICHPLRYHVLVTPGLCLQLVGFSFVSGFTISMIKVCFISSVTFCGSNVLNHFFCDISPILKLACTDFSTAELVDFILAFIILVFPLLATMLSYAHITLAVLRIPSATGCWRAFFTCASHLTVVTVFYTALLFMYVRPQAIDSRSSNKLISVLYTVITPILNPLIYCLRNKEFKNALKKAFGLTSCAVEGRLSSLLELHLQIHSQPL
In short: (§1)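 Whether a receptor–molecule pair is responsive (active) rests on the original authors' judgment that its measured signal was statistically different from baseline. Pairs without that judgment are non-responsive (inactive). Sources used varied assay methods, commonly transient luciferase assays in mammalian cell lines.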

[2] = biological target: T2, OR6C1 (Homo sapiens) (UniProt Q96RD1)
T2 sequence (whole entry): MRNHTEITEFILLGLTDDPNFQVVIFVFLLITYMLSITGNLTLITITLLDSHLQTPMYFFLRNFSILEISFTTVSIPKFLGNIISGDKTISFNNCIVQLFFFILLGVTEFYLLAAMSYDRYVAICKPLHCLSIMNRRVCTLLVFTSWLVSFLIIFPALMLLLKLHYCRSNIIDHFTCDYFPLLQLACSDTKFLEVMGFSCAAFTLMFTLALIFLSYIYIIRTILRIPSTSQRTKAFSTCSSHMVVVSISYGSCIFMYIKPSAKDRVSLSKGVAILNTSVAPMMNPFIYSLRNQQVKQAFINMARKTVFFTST
In short: as §1

[3] = biological target: T3, OR6C2 (Homo sapiens) (UniProt Q9NZP2)
T3 sequence (whole entry): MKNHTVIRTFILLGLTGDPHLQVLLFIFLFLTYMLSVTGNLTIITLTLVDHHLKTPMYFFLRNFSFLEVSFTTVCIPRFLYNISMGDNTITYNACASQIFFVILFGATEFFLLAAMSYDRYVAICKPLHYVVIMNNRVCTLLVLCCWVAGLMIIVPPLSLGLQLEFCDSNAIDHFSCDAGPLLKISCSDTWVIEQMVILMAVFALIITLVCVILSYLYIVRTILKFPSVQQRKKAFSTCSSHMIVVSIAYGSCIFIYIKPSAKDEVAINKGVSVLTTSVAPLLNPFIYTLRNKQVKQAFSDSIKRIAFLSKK
In short: as §1

[4] = biological target: T4, OR6C3 (Homo sapiens) (UniProt Q9NZP0)
T4 sequence (whole entry): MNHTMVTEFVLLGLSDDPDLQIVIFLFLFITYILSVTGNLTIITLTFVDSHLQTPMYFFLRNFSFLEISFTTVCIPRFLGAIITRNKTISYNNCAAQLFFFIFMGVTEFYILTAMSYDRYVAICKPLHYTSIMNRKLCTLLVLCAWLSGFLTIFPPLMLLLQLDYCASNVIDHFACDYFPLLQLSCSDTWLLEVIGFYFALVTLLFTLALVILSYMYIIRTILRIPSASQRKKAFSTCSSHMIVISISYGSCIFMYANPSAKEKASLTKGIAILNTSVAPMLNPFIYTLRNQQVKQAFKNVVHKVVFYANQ
In short: as §1

[5] = biological target: T5, OR6C4 (Homo sapiens) (UniProt Q8NGE1)
T5 sequence (whole entry): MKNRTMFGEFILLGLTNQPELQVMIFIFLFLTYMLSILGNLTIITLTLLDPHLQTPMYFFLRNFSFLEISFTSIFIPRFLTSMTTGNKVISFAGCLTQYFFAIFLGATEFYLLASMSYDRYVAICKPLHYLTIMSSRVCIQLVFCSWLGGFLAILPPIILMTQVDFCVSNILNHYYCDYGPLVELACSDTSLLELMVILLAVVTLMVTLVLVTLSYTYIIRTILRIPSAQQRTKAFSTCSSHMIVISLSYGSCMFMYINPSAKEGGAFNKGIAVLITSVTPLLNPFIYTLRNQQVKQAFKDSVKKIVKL
In short: as §1

[6] = biological target: T6, OR6C6 (Homo sapiens) (UniProt A6NF89)
T6 sequence (whole entry): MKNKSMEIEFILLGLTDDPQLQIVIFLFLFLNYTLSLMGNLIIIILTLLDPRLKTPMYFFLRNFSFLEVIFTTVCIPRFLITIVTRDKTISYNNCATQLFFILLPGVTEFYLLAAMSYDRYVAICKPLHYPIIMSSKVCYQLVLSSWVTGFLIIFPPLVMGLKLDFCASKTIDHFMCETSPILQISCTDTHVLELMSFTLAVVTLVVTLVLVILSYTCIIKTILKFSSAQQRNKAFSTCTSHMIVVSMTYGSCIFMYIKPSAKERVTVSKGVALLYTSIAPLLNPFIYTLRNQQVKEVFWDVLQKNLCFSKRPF
In short: as §1

[7] = biological target: T7, OR6C65 (Homo sapiens) (UniProt A6NJZ3)
T7 sequence (whole entry): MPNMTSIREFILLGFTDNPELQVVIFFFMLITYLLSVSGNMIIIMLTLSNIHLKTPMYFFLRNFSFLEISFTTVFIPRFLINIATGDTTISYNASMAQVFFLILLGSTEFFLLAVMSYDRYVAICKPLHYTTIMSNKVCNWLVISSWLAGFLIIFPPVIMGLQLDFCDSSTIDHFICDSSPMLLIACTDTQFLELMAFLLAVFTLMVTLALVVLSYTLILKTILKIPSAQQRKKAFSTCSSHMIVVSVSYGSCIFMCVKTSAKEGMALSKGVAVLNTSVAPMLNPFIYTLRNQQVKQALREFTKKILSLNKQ
In short: as §1

[8] = biological target: T8, OR6C68 (Homo sapiens) (UniProt A6NDL8)
T8 sequence (whole entry): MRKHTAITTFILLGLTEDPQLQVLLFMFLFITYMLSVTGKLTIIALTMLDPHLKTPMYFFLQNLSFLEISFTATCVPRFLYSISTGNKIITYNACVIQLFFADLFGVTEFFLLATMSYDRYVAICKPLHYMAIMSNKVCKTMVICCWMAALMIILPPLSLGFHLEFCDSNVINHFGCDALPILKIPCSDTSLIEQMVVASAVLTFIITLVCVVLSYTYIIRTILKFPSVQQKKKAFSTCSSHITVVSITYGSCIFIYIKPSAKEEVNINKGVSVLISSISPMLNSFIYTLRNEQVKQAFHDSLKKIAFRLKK
In short: as §1

[9] = biological target: T9, OR6C70 (Homo sapiens) (UniProt A6NIJ9)
T9 sequence (whole entry): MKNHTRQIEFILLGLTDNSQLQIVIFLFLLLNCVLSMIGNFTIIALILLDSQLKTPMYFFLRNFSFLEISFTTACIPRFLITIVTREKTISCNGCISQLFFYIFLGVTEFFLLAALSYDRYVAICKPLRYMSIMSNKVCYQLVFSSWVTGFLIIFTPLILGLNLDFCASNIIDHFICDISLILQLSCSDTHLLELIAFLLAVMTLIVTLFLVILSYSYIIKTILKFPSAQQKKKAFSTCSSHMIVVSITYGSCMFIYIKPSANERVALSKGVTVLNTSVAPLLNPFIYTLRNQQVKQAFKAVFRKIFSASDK
In short: as §1

[10] = biological target: T10, OR6C74 (Homo sapiens) (UniProt A6NCV1)
T10 sequence (whole entry): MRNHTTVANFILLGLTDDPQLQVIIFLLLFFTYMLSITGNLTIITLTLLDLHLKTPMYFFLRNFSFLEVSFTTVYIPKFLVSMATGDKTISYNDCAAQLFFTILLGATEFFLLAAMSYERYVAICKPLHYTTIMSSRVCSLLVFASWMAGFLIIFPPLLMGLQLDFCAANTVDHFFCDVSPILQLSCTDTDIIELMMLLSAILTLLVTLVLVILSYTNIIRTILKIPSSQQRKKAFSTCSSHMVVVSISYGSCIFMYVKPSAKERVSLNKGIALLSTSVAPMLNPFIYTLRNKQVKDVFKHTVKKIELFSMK
In short: as §1

[11] = biological target: T11, OR6C75 (Homo sapiens) (UniProt A6NL08)
T11 sequence (whole entry): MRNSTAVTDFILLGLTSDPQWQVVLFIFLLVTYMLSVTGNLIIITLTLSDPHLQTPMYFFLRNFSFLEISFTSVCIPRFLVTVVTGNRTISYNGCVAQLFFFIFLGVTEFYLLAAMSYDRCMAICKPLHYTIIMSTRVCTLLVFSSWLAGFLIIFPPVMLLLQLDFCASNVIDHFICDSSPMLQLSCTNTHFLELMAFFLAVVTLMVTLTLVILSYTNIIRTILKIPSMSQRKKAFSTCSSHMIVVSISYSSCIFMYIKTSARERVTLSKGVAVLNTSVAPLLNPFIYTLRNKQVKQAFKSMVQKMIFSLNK
In short: as §1

[12] = biological target: T12, OR6C76 (Homo sapiens) (UniProt A6NM76)
T12 sequence (whole entry): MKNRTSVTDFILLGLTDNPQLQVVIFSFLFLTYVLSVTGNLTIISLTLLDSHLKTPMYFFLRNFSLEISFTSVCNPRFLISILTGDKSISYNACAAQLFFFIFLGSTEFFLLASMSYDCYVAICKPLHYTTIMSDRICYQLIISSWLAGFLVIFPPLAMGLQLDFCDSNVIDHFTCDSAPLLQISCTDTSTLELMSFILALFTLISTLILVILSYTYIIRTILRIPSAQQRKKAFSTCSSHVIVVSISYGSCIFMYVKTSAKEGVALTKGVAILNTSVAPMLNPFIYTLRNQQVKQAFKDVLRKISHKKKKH
In short: as §1

[13] = biological target: T13, OR6F1 (Homo sapiens) (UniProt Q8NGZ6)
T13 sequence (whole entry): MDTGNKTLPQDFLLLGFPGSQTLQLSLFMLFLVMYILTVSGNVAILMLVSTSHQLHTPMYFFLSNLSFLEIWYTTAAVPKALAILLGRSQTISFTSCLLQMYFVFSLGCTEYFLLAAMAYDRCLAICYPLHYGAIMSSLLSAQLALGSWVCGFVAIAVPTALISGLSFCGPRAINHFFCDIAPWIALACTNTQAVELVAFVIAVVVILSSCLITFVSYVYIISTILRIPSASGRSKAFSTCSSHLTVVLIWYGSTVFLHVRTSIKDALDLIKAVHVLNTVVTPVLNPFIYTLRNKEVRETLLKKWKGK
In short: as §1

[14] = biological target: T14, OR6J1 (Homo sapiens) (UniProt Q8NGC5)
T14 sequence (whole entry): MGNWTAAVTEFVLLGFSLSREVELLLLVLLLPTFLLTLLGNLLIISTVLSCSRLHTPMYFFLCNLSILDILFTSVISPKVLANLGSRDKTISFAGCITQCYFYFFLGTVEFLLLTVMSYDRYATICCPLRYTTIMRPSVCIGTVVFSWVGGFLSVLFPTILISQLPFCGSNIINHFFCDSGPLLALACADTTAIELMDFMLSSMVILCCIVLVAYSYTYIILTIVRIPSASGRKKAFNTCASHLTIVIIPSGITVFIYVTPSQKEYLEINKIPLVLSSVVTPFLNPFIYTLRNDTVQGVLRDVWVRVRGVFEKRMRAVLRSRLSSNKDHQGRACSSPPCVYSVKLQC
In short: as §1

[15] = biological target: T15, OR6K2 (Homo sapiens) (UniProt Q8NGY2)
T15 sequence (whole entry): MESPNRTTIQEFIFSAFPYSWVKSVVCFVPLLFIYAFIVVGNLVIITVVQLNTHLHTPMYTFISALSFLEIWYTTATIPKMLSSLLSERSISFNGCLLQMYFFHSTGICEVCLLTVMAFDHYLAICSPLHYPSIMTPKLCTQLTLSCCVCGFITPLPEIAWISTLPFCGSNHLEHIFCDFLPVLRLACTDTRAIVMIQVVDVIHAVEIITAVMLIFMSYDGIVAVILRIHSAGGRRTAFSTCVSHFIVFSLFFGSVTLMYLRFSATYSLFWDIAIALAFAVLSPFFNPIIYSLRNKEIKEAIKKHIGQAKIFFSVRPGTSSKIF
In short: as §1

[16] = system: T16, OR6B3 T48I R131C
T16 sequence (whole entry): T1 sequence (whole entry) with T48I, R131C
In short: as §1

[17] = system: T17, OR6C1 C130Y H165D V246I
T17 sequence (whole entry): T2 sequence (whole entry) with C130Y, H165D, V246I
In short: as §1

[18] = system: T18, OR6C4
T18 sequence (whole entry): T5 sequence (whole entry) with I37V
In short: as §1

[19] = system: T19, OR6C6 M6I
T19 sequence (whole entry): T6 sequence (whole entry) with M6I
In short: as §1

[20] = biological target: T20, OR6J1 (Homo sapiens) (UniProt Q8NGC5); remark: listed apart in the source
T20 sequence (whole entry): T14 sequence (whole entry) with P250S
In short: as §1

Measured: odorant receptor agonist call;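 also: active if original authors judged signal statistically different from baseline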

CC1CCCCCCCCCCCCC(=O)C1 (centres undefined)
not listed: [16] | [17] | [18] | [19] | [20]
inactive: all other assays above

CCCCCC(=O)C(C)C(C)=O (centres undefined)
not listed: [16] | [17] | [18] | [19] | [20]
inactive: all other assays above

CCC1OC(C)=C(O)C1=O (centres undefined)
not listed: [14]
inactive: all other assays above

CC(=O)c1c(C)c([N+](=O)[O-])c(C(C)(C)C)c([N+](=O)[O-])c1C
not listed: [16] | [17] | [18] | [19] | [20]
inactive: all other assays above
